Reference: ChEMBL document CHEMBL1143989, “New anti-viral drugs for the treatment of the common cold” (Bioorg Med Chem, 2008)
In brackets after ≈: the same amount, converted by molar mass. Activity calls are given as the source filed them. No cut-off for these calls is given here.

Assays:
[1] = Cytotoxicity against human HeLa cells after 5 days; assay type: cell-based; conditions: read-out: Maximal non-toxic dose 50
How it was run: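 HeLa (Ohio strain) cells plated at about 10^4 cells per ml in 24-well plates, kept at 33 °C in 3% CO2 in DMEM with 1% non-essential amino acids and 10% FCS. Exposed to decreasing compound concentrations for 5 days; viability read by neutral red uptake. MNTD50 (dose inhibiting less than 50% replication vs control) obtained by regression; triplicate.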

[2] = target: T1, Human rhinovirus A protease (Human rhinovirus sp.) (UniProt Q4U254); assay: Inhibition of HRV14 3C protease in presence of dithiothreitol; conditions: rhinovirus B14
T1 sequence (whole entry): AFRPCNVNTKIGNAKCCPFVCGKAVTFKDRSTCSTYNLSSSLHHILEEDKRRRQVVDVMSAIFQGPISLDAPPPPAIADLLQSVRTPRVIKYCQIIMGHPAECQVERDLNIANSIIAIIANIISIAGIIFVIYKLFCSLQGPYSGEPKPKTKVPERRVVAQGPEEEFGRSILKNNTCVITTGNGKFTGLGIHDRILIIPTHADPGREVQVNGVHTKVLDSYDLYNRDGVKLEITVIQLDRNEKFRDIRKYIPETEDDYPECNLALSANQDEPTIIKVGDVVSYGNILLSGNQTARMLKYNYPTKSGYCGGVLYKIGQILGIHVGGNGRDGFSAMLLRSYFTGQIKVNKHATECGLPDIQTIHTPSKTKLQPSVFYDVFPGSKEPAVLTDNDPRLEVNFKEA

[3] = target: T1, Human rhinovirus A protease (Human rhinovirus sp.); assay: Inhibition of HRV14 3C protease at 10 uM; conditions: rhinovirus B14
How it was run: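 Recombinant HRV14 3C protease at 0.7 uM with EALFQ-pNA chromogenic substrate, compound at 10 µM final, 1% DMSO final. Buffer: 25 mM Hepes pH 7.5, 150 mM NaCl, 0.12 mM DTT, 1 mM EDTA. Started by adding enzyme; A405 read at 0 and 60 min at 30 °C. Percent inhibition vs uninhibited control; duplicates, mean ± SD.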

[4] = target: T1, Human rhinovirus A protease (Human rhinovirus sp.); assay: Inhibition of HRV14 3C protease at 1 uM; conditions: rhinovirus B14
[5] = target: T1, Human rhinovirus A protease (Human rhinovirus sp.); assay: Inhibition of HRV14 3C protease at 0.1 uM; conditions: rhinovirus B14
[6] = tested on: rhinovirus B14; assay: Antiviral activity against HRV14; assay type: functional, organism-based; conditions: Rhinovirus B; read-out: ID50 (the source's name)
How it was run: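 HeLa (Ohio) monolayers at 33 °C, 3% CO2, in DMEM with 1% non-essential amino acids and 10% FCS. Infected with HRV-14 at MOI 0.1, then decreasing compound amounts added. After 24 h, freeze-thaw; supernatant titrated under 2% nutrient agar and plaques counted after neutral red staining. ID50 derived from plaque counts.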

[7] = tested on: Human alphaherpesvirus 2; assay: Antiviral activity against HSV2; assay type: functional, organism-based
[8] = tested on: Influenza A virus; assay: Antiviral activity against WSN influenza A virus; assay type: functional, organism-based
How it was run: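 Cell-based antiviral test in the VERO/MDCK cell set, run on 24-well plates by analogy with the HeLa/rhinovirus method. Activity was scored after 48 h of incubation at 37 °C under 5% CO2.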

[9] = target: T1, Human rhinovirus A protease (Human rhinovirus sp.); assay: Inhibition of HRV14 3C protease at 1 mM; conditions: rhinovirus B14
[10] = target: T1, Human rhinovirus A protease (Human rhinovirus sp.); assay: Inhibition of HRV14 3C protease at 0.16 to 100 uM; conditions: rhinovirus B14
How it was run: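 Colorimetric HRV14 3C protease assay: 0.7 uM enzyme, EALFQ-pNA substrate, Hepes pH 7.5 buffer with 0.12 mM DTT and 1 mM EDTA. Compound tested across 0.16 to 100 µM; p-nitroaniline release read at 405 nm after 60 min at 30 °C.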

[11] = Inhibition of HRV 3C protease; design: species or system Human rhinovirus sp.

| Structure (SMILES) | Activity [2] | inhibition [3] [%] | inhibition [4] [%] | inhibition [5] [%] | other results |
| --- | --- | --- | --- | --- | --- |
| NC(=O)c1cccc(C(=O)CBr)c1 | inactive | 85 | 23 | 4 | MNTC at 120 h [1]: > 100 µg/mL; IC50 [6]: 25 µg/mL (≈ 103 µM); Activity [7]: Active; Activity [8]: Active |
| NC(=O)c1cccc(C(=O)C(Cl)Cl)c1 |  | > 50 |  |  |  |
| NC(=O)c1cc(C(=O)CBr)cc(C(=O)Nc2ccccc2)c1 | inactive | 86 | 27 | 8 |  |
| CC(=O)N[C@@H](CC(C)C)C(=O)N[C@@H](CC(C)C)C(=O)N[C@H](C=O)CCCNC(=N)N |  |  |  |  | inhibition [9]: 57% |
| NC(=O)c1cccc(C(=O)C(F)(F)F)c1 |  |  |  |  | Activity [10]: inactive |
| CCOC(=O)/C=C/[C@H](C[C@@H]1CCNC1=O)NC(=O)[C@@H](CC(=O)[C@@H](NC(=O)c1cc(C)on1)C(C)C)Cc1ccc(F)cc1 | inactive |  |  |  |  |
| O=C(CBr)c1ccc2c(c1)C(=O)NC2 | inactive | 70 | 25 | 0 |  |
| NC(=O)c1cc(Cc2ccccc2)cc(C(=O)CBr)c1 | inactive | 68 | 30 | 0 |  |
| NC(=O)c1cc(Cc2ccccc2)cc(C(=O)C(Br)Br)c1 | inactive | 75 | 27 | 14 |  |
| NC(=O)c1cccc(C(=O)C(Br)Br)c1 |  | > 50 |  |  |  |
| NC(=O)c1cccc(C(=O)CCl)c1 |  | > 50 |  |  | MNTC at 120 h [1]: 3.12 µg/mL |
| NC(=O)c1cc(C(=O)CBr)cc(C(=O)Nc2ccc3ccccc3c2)c1 | inactive | 80 | 19 | 5 |  |
| NC(=O)c1cc(Cc2ccccc2)cc(C(=O)CCl)c1 | inactive | 91 | 79 | 14 | MNTC at 120 h [1]: 0.75 µg/mL; IC50 [6]: > 0.75 µg/mL |
| CCOC(=O)/C=C/[C@H](CCC(N)=O)CC(=O)[C@H](Cc1ccccc1)NC(=O)[C@H](CC(C)C)NC(=O)OCc1ccccc1 |  |  |  |  | IC50 [11]: 540 nM |
| NC(=O)c1cc(Cc2ccc3ccccc3c2)cc(C(=O)CCl)c1 | inactive | 81 | 61 | 25 | MNTC at 120 h [1]: 0.75 µg/mL; IC50 [6]: > 0.75 µg/mL |
| NC(=O)c1cc(Cc2ccc3ccccc3c2)cc(C(=O)C(Br)Br)c1 |  | > 70 |  |  |  |
| CCOC(=O)CCn1c(=O)c2ccccc2n(CC(=O)c2ccccc2)c1=O |  |  |  |  | IC50 [11]: 55400 nM |
| NC(=O)CCN(NC(=O)[C@H](Cc1ccccc1)NC(=O)OCc1ccccc1)C(=O)CBr |  |  |  |  | IC50 [11]: 48 nM |
| NC(=O)c1cc(Cc2ccc3ccccc3c2)cc(C(=O)CBr)c1 | inactive | 83 | 39 | 12 |  |
